These results are taken from ChEMBL document CHEMBL4049390, “Combination of amino acid/dipeptide with ligustrazine-betulinic acid as antitumor agents” (Eur J Med Chem, 2017).

Usually IC50 stands for the concentration that gives 50% inhibition. A higher IC50 goes with a need for much substance.

One assay relates to HepG2. Kind of assay: Antiproliferative activity against human HepG2 cells after 72 hrs by MTT assay. It is filed as functional, cell-based. The conditions noted are these: HepG2, 72 h. The gist of the method:
(§1)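 MTT assay. Log-phase cells were seeded at 3×10^3 cells/well and left overnight, then exposed to serial dilutions of compound (DMSO solutions) for 72 h in RPMI 1640 with 10% heat-inactivated FBS at 37 °C, 5% CO2. MTT (5 mg/mL, 20 µL) was added for 4 h at 37 °C and the formazan dissolved in DMSO. A490 was read. % inhibition = (1 − sample OD/control OD)×100; IC50 is the 50% growth-inhibition concentration. Triplicates, n = 3 independent experiments.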
Background: Tetrazolium assays rely on reduction of a dye to a coloured formazan, in cell work by metabolically active cells.

Another assay deals with HT-29. The assay is described as follows: Antiproliferative activity against human HT-29 cells after 72 hrs by MTT assay. It is filed as functional, cell-based. The following applies: HT-29, 72 h. The gist of the method: as §1
In assay [1] the test system is HeLa. Kind of assay: Antiproliferative activity against human HeLa cells after 72 hrs by MTT assay. It is filed as functional, cell-based. The gist of the method: as §1
For the next assay, the system named is BGC-823. The assay is described as follows: Antiproliferative activity against human BGC823 cells after 72 hrs by MTT assay. It is filed as functional, cell-based. The conditions noted are these: BGC-823, 72 h. Summed up: as §1
Another assay has as its system A549. The assay is described as follows: Antiproliferative activity against human A549 cells after 72 hrs by MTT assay. It is filed as functional, cell-based. The conditions noted are these: A549, 72 h. Summed up:
as §1

Another assay has as its system MDCK. Kind of assay: Antiproliferative activity against MDCK cells after 72 hrs by MTT assay. It is filed as cell-based. The following applies: Canis lupus familiaris. The gist of the method:
as §1

The nature of assay [2]: Therapeutic index, ratio of IC50 for MDCK cells to IC50 for human HepG2 cells. Summed up:
(§2)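 Ratios were calculated from MTT IC50 values (72 h exposure, A490 read-out, n = 3). Potency index = cisplatin IC50 / compound IC50. Therapeutic index = MDCK IC50 / tumour-line IC50.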

A short description of assay [3]: Therapeutic index, ratio of IC50 for MDCK cells to IC50 for human HT-29 cells. Summed up:
as §2

Assay [4] relates to HeLa. The assay is described as follows: Therapeutic index, ratio of IC50 for MDCK cells to IC50 for human HeLa cells. The gist of the method: as §2
A short description of assay [5]: Therapeutic index, ratio of IC50 for MDCK cells to IC50 for human BGC823 cells. Summed up: as §2
Assay [6] is described as follows: Therapeutic index, ratio of IC50 for MDCK cells to IC50 for human A549 cells. Summed up: as §2

Molecules are shown by their SMILES.

Consider `C=C(C)[C@@H]1CC[C@]2(C(=O)OCc3nc(C)c(C)nc3C)CC[C@]3(C)[C@H](CC[C@@H]4[C@@]5(C)CC[C@H](OC(=O)[C@@H](N)CCCCN)C(C)(C)[C@@H]5CC[C@]43C)[C@@H]12`, for which the 50% inhibitory concentration (IC50) with HepG2 was 2.39 µM; in the assay on HT-29, 2.64 µM; with HeLa [1], 2.62 µM; with BGC-823, 2.16 µM; with A549, 1.26 µM; in the assay with MDCK it was greater than 40 µM. Further, the “Ratio IC50” value (in assay [2]; in [3]; in the assay on HeLa [4]; in [5]; in assay [6]) was greater than 10 throughout.

On to `C=C(C)[C@@H]1CC[C@]2(C(=O)OCc3nc(C)c(C)nc3C)CC[C@]3(C)[C@H](CC[C@@H]4[C@@]5(C)CC[C@H](OC(=O)[C@H](C)NC(=O)CN)C(C)(C)[C@@H]5CC[C@]43C)[C@@H]12`, for which the IC50 in the assay on HepG2 is 2.17 µM; with HT-29 it was 4.38 µM; in the assay on HeLa [1] it was 5.57 µM; in the assay with BGC-823 it was 1.49 µM; with A549 it was 2.45 µM; in the assay on MDCK, greater than 40 µM. The “Ratio IC50” value (in assay [2]; in [3]; in the assay with HeLa [4]; in [5]; in assay [6]) was greater than 10 in each case.

On to `C=C(C)[C@@H]1CC[C@]2(C(=O)OCc3nc(C)c(C)nc3C)CC[C@]3(C)[C@H](CC[C@@H]4[C@@]5(C)CC[C@H](OC(=O)[C@H](C)NC(=O)[C@@H]6CCCN6)C(C)(C)[C@@H]5CC[C@]43C)[C@@H]12`, for which the half-inhibitory concentration (IC50) is 3.39 µM with HepG2; 3.56 µM in the assay on HT-29; 2.33 µM with HeLa [1]; 2.52 µM in the assay with BGC-823; 4.08 µM in the assay with A549; greater than 40 µM in the assay with MDCK. The “Ratio IC50” value (in assay [2]; in [3]; with HeLa [4]; in assay [5]; in assay [6]) was greater than 10 each time.

For `C=C(C)[C@@H]1CC[C@]2(C(=O)OCc3nc(C)c(C)nc3C)CC[C@]3(C)[C@H](CC[C@@H]4[C@@]5(C)CC[C@H](OC(=O)CN)C(C)(C)[C@@H]5CC[C@]43C)[C@@H]12`, the half-maximal inhibitory concentration (IC50) with HepG2 came to 6.77 µM; in the assay on HT-29, 3.97 µM; in the assay on HeLa [1], 4.24 µM; in the assay with BGC-823 it was 3.87 µM; in the assay with A549 it was 3.62 µM; in the assay on MDCK, 5.82 µM.

For `C=C(C)[C@@H]1CC[C@]2(C(=O)OCc3nc(C)c(C)nc3C)CC[C@]3(C)[C@H](CC[C@@H]4[C@@]5(C)CC[C@H](OC(=O)[C@H](C)NC(=O)[C@H](C)N)C(C)(C)[C@@H]5CC[C@]43C)[C@@H]12`, the IC50 stood at 1.93 µM in the assay on HepG2; 4.18 µM with HT-29; 4.49 µM in the assay with HeLa [1]; 2.51 µM in the assay with BGC-823; 2.54 µM with A549; 10.2 µM in the assay on MDCK.

With `C=C(C)[C@@H]1CC[C@]2(C(=O)OCc3nc(C)c(C)nc3C)CC[C@]3(C)[C@H](CC[C@@H]4[C@@]5(C)CC[C@H](OC(=O)[C@@H](N)CC(C)C)C(C)(C)[C@@H]5CC[C@]43C)[C@@H]12`, the concentration for half-maximal inhibition (IC50) in the assay with HepG2 was greater than 40 µM; in the assay with HT-29 it was greater than 20 µM; in the assay with HeLa [1], greater than 20 µM; with BGC-823 it was greater than 20 µM; in the assay on A549 it was greater than 20 µM; in the assay with MDCK, greater than 40 µM.
